Screens from PubChem.
NPY Y2 blocker – antagonists of human neuropeptide Y receptor Y2; P49146; inhibition, % at 2.7 µM; 140,000 compounds, 0.99% hits; NPY-Y2 expressing cells, antagonist mode; in the data active = inhibition above about 17%;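 also: 0% = vehicle with agonist challenge and 100% = reference antagonist with challenge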
NPY-Y1 antag – blocks the human neuropeptide Y Y1 receptor | inhibition, % at 3.6 µM | 200,000 compounds, 1% hits | HEK293-CNG Y1 cells, membrane potential fluorescence; NPY at EC95, then isoproterenol | P25929 | AID 1040;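 active = inhibition above the campaign mean inhibition of all tested compounds plus 3 SD, cut at about 20% in these data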;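 also: 0% = DMSO wells given NPY plus isoproterenol and 100% = isoproterenol alone without NPY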
Target sequence (P25929 whole entry, looked up): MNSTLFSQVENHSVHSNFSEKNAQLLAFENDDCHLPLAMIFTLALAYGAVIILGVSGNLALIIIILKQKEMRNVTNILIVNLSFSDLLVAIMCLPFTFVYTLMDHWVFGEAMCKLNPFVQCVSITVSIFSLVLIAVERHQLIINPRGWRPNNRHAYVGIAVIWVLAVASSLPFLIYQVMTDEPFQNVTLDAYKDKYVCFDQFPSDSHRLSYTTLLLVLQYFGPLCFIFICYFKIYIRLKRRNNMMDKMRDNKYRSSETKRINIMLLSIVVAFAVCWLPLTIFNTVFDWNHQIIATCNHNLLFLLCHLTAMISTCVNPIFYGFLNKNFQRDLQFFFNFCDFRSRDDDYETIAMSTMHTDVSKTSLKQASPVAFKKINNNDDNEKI
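Assay system: HEK293 Y1/CNG channel cell line; Doses: single compound dose of 3.6 µM, 0.4% DMSO; Timing: dye 3 h, compound 60 min room temperature, stimulation 45 min; Technique: Membrane-potential fluorescent dye readout; Measure: % inhibition of NPY effect.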
NPY1 pot ag – potentiates or activates human NPY-Y1 receptor; P25929; NPY-Y1 expressing cells, potentiator/agonist activation; activation, % at 3.6 µM; 220,000 compounds, 0.37% hits; in the data active = activation above about 33%, passing the limit was not always enough;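 also: cells stimulated with NPY at EC10 then isoproterenol at EC100; 0% = low agonist plus stimulus and 100% = saturating agonist plus stimulus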
EP2 antag – blocks the human prostaglandin E2 receptor EP2; inhibition, % at 25 µM; P43116; AID 1422; C6 glioma cells expressing human EP2, cAMP TR-FRET; cells stimulated with saturating PGE2; 260,000 compounds, 0.52% hits;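 active = percent inhibition above 40 after rounding to a whole number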;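 also: rat C6 glioma host cells with rolipram phosphodiesterase inhibitor present; the protocol text gives 20 µM as final concentration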
NPY-Y2 PAM-ag – potentiates or activates human NPY-Y2 receptor. cells expressing NPY-Y2, potentiator/agonist read-out. activation, % at 3.6 µM. 220,000 compounds, 0.45% hits. AID 1359; in the data active = activation above about 27%;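 also: cells stimulated with NPY near EC25 plus isoproterenol at EC100; 0% = vehicle plus submaximal agonist and 100% = vehicle plus saturating agonist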
EP2 mod – EP2 receptor (human) modulation; AID 940; 260,000 compounds, 0.83% hits; EP2-expressing cells, cAMP HTRF FRET, PGE2 co-stimulation; P43116; induction, % at 25 µM;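 active = compounds whose cAMP rise, as percent of the full-agonist control response, exceeds 60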;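 also: rat C6 glioma line stably carrying human EP2 under a CMV promoter; the protocol text gives 20 µM as final concentration; 100% = response of wells given 1 µM PGE2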
Numbers without * were called inactive; . = no result shown; ! = not confirmed by another sample. A selection: hits, their analogues and other compounds. The true share with any hit is near 2.8%.

SMILES | NPY Y2 blocker | NPY-Y1 antag | NPY1 pot ag | EP2 antag | NPY-Y2 PAM-ag | EP2 mod
Cc1[nH]nc2c1C(c1ccc(-c3ccccc3C#N)o1)C(C#N)=C(N)O2 (stereo not drawn) | 3 | -2 | 0 | 63* | 7 | -33
Cc1sc2nc(C3CC3)n(C3CCN(C(=O)CCn4nccc4C)CC3)c(=O)c2c1C | . | . | . | . | . | -4
COc1ccc(-c2cc(-c3ccc(O)cc3)nc(N)c2C#N)cc1OC | . | 10 | 14 | 40*! | -10 | -11
CCOc1ccc2[nH]c3c(N4CCc5ccccc5C4)ncnc3c2c1 | . | . | -4 | 44* | -10 | -52
CCOc1ccc2cc(C#N)c(SCC(=O)Nc3nnc(CC)s3)nc2c1 | . | . | . | 22 | . | 73*
Cc1ccccc1OCCn1c(=O)oc2ccccc21 | 12 | 2 | -12 | 13 | -5 | 38
CCNc1nc(N2CCCC2)nc(N2CCCC2)n1 | . | 15 | 19 | 15 | -15 | 19
Cc1ccc(OCCn2c(NC(=O)c3ccco3)nc3ccccc32)cc1 | 20* | 9 | -3 | 8 | 6 | 19
CCOc1ccc(C(=O)NCCCN2CCOCC2)cc1OCC | . | 3 | -12 | 8 | -4 | -24
CN(c1cccc(Cl)c1)S(=O)(=O)c1cccc(C(=O)Nc2nc3ccccc3[nH]2)c1 | 27* | 30* | -64 | 11 | -10 | -14
COc1ccc(N2CCN(C(CNC(=O)C3CCCCC3)c3cccnc3)CC2)cc1 (stereo not drawn) | -1 | 4 | 9 | 10 | 11 | .
Cc1oc(C)c2c(=O)cc(-c3ccc(O)c(O)c3)cc(O)c12 | . | . | . | 16 | . | -54
O=C(O)c1ccc2c(c1C(=O)O)C(=O)OC2(c1ccc(O)cc1)c1ccc(O)cc1 | . | . | . | 44* | . | 20
CCOC(=O)c1cnc2ccc(OC)cc2c1NCc1ccccc1 | 19* | 27* | -75 | 4 | -51 | 52
Cc1ccc(N/N=C(\C#N)C(=O)c2ccsc2)cc1 | . | . | 8 | 5 | -1 | -35
Cc1ccc2c(c1)N(CC(=O)N1c3ccccc3Sc3ccccc31)C(=O)CO2 | . | . | . | 9 | . | 63*
COc1ccccc1CNC(=O)Cn1nc(C)n2c(cc3oc(C)cc32)c1=O | . | . | . | 3 | . | -19
C=CCn1c(=O)c2c3c(sc2n2c(Nc4ccccc4)nnc12)CCCC3 | 6 | 16 | -18 | 8 | -10 | 56
O=C(c1ccc(-c2ccc(Cl)cc2Cl)o1)N1CCOCC1 | . | 2 | -1 | 9 | -2 | -17
CCOc1ccccc1NC(=O)C(=O)NCCN1CCOCC1 | . | . | . | 11 | . | -1
CCOC(=O)C1=C(C)NC(=O)NC1c1ccsc1 (stereo not drawn) | 0 | -7 | 111* | 9 | 40* | 11
Cc1ccc2c(c1)c1c(n2CC(O)CNC(C)(C)C)CCCC1 (stereo not drawn) | 2 | -9 | 27 | 18 | 41* | -25
OC[C@@H]1O[C@H](N2CCN([C@@H]3O[C@H](CO)[C@@H](O)[C@H](O)[C@H]3O)CC2)[C@@H](O)[C@H](O)[C@H]1O | . | . | . | 49* | . | 15
O=C(O)[C@H](Cc1ccccc1)N1C(=O)c2ccccc2C1=O | . | . | . | 13 | . | 24
COC(=O)c1c(NC(=O)CN2CCN(Cc3ccc4c(c3)OCO4)CC2)sc(C)c1C | 38* | 48* | -95 | 11 | -51 | 34
SMILES | NPY Y2 blocker | NPY-Y1 antag | NPY1 pot ag | EP2 antag | NPY-Y2 PAM-ag | EP2 mod
COc1cccc(-c2cc(C(=O)O)no2)c1 | 3 | 3 | -4 | 17 | 4 | -8
Cc1ccc2oc(=O)n(CCOc3ccccc3C)c2c1 | . | 15 | -11 | 13 | -37 | 42
CCc1nc(SCC(=O)Nc2ccccc2OC)c2ccccc2n1 | . | . | . | 9 | . | 0
O=C1ON=C(c2ccc(Cl)cc2)/C1=C/c1ccc(O)cc1 | . | 6 | 5 | 53* | -7 | -65
Cc1cc(C)n(-c2nc(SCCN(C)C)c3c4c(sc3n2)CCCC4)n1 | 101* | 92* | -181 | 13 | -53 | -2
O=S1(=O)CCN(Cc2ccc(F)cc2)CC1 | . | 1 | 15 | 8 | 6 | -5
CCc1[nH]n2c(=O)c3c(nc2c1-c1ccc(F)cc1)CCC3 | . | . | . | . | . | -18
Nc1nc(Nc2ccccc2)nc2ccccc12 | 5 | -9 | 73* | 7 | 68* | -21
COC(=O)CSc1nnc(-c2ccc(NS(=O)(=O)c3ccccc3)cc2)o1 | -2 | -18 | 40* | 28 | 91* | -1
CCC(CN1CCCCC1)NC(=O)Cc1csc(-c2cccnc2)n1 (stereo not drawn) | . | . | . | 4 | . | -42
COc1ccc(Nc2nc(N3CCCCC3)nc3ccccc23)c(OC)c1 | 50* | 41* | -24 | 8 | -7 | 50
COc1cccc(N(C(=O)Cc2cccs2)C(C(=O)NC2CCCC2)c2ccc(C)o2)c1 (stereo not drawn) | . | . | . | 7 | . | 44
Cn1c(=O)c2[nH]c([C@@H]3CC(=O)C[C@H](c4nc5c([nH]4)c(=O)n(C)c(=O)n5C)N3)nc2n(C)c1=O | . | . | . | 46* | . | 18
Cc1ccc2cc(CN(C(=O)C3CCC3)C3CCCC3)c3nnnn3c2c1C | . | . | . | 13 | . | 56
Cc1nn(CC(=O)NCc2ccco2)c(=O)c2cc3sccc3n12 | . | . | . | . | . | -31
CCCOCCOC(=O)c1[nH]c2c(c1C)C(=O)CC(c1cc(OC)ccc1OC)C2 (stereo not drawn) | 31* | 35* | -33 | 6 | -3 | -13
CC1=NC(=O)C(N=O)N1c1ccccc1 (stereo not drawn) | . | . | . | 51* | . | -89
CCNC(=S)N(CCN(C)C)Cc1cc2cc(CC)ccc2[nH]c1=O | . | . | . | 9 | . | 63*
Cc1cc(C)nc(N2CCC(C(=O)Nc3cccc4ccccc34)CC2)n1 | . | . | . | 11 | . | -49
Cc1ccc(-c2nnn(CC(=O)N(CC(=O)NC(C)(C)C)c3cccc(C(F)(F)F)c3)n2)o1 | . | . | . | 9 | . | -11
COc1ccc(C(C)(C)C)cc1NC(=O)c1cc(S(=O)(=O)N(C)C)ccc1N1CCCC1 | 22* | 25* | 0 | 9 | 4 | 27
COC(=O)c1sc2ncccc2c1OCc1cccc(Cl)c1 | 11 | 6 | -40 | 6 | -19 | 51
CCC(C)(C)n1nnnc1C(c1cccnc1)N1CCC(Cc2ccccc2)CC1 (stereo not drawn) | . | 3 | -14 | 6 | -8 | -31
CC(=O)N=c1sc2nc3ccccc3nc2n1N(C(C)=O)C(C)=O | 5 | 4 | 10 | 81* | 0 | 24
CCc1nc(SCC(=O)Nc2ccc(N(C)C)cc2)c2c(C)c(C)sc2n1 | . | . | . | 10 | . | -2
CC(C)C1C(C#N)=C(N)Oc2n[nH]c(-c3ccc4ccccc4c3)c21 (stereo not drawn) | 5 | -9 | 34 | 133* | 16 | -33
